From the RNAGym collection of RNA variant scans (doi:10.1002/anie.201605470) come the findings set out here.

The chains are these.
B1: Osa-1-4 twister ribozyme (parent)
chain: CCGCCUAACACUGCCAAUGCCGGUCCCAAGCCCGGAUAAAAGUGGAGGGGGCGG

Variants of B1 are the subject of this data set. The experiment in a line: self-cleavage, relative activity (ratio to wild type); higher = more cleavage; co-transcriptional. The essentials:
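The 48 positions downstream of the cleavage site in a DNA template for a 54-nucleotide Oryza sativa twister ribozyme carried 97 % wild-type base and 1 % of each other base. After in vitro transcription (2 h, 37 °C) with co-transcriptional self-cleavage, the RNA was reverse-transcribed with a template-switching oligonucleotide, PCR-amplified and deep-sequenced. Relative activity is the fraction cleaved, judged by reads with or without upstream sequence and normalised to wild type.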
As for C27U U43C, the self-cleavage amounted to 0.1.
Regarding C27U U43G, the self-cleavage was found to be 0.08.
For C27U U43A the value was 0.11.
For A28C C27G the value was 0.05.
For A28C C27A the value was 0.09; for A28C C27U, 0.11.
A28G C26G: the self-cleavage is 0.21.
As for A28G C26U, the self-cleavage was determined as 0.11.
Regarding A28G C26A, the self-cleavage is 0.03.
With A28G C11U the figure was 0.16; with A28G C11A, 0.09.
With A28G C11G the figure was 0.06; with A28G A7U, 0.07; with A28G A7C, 0.04.
With A28G A7G the figure was 0.38; with A28C A7U, 0.07.
As for A28C A7C, the self-cleavage turned out to be 0.06.
Turning to A28C A7G, the self-cleavage was 0.2.
For A28C U12A the value was 0.89; for A28C U12C, 0.34; for A28C U12G, 0.15.
With A28C G54A the figure was 0.91; with A28C G54U, 0.95; with A28C G54C, 0.86.
Consider A28G G49C, for which the self-cleavage came out at 0.04.
In the case of A28G G49A, the self-cleavage stood at 0.06.
With A28G G49U the figure was 0.06; with A28C G53C, 0.08; with A28C G53U, 0.23.
With A28C G53A the figure was 0.78.
For C27U G30A the value was 0.02; for C27U G30U, 0.05; for C27U G30C, 0.02.
On to A28G C32G, for which the self-cleavage was 0.08.
For the variant A28G C32A, the self-cleavage turned out to be 0.06.
With A28G C32U the figure was 0.05; with A28G G48A, 0.04.
For A28G G48C the value was 0.05; for A28G G48U, 0.04.
As for A28C A29C, the self-cleavage amounted to 0.05.
For A28C A29U the value was 0.09; for A28C A29G, 0.16; for A28C C32U, 0.11.
For A28C C32A the value was 0.08.
A28C C32G: the self-cleavage is 0.1.
With A28C A36U the figure was 1.02.
For A28C A36C the value was 0.64; for A28C A36G, 1.
With A28C C33U, the self-cleavage is 0.86.
For A28C C33A, the self-cleavage came to 0.12.
Take A28C C33G: the self-cleavage amounted to 0.07.
With A28G G50C the figure was 0.14; with A28G G50U, 0.23.
For A28G G50A the value was 0.28; for A28G G23C, 0.04; for A28G G23U, 0.05.
With A28G G23A the figure was 0.13; with A28C G50C, 1.
For the variant A28C G50U, the self-cleavage amounted to 0.98.
With A28C G50A the figure was 0.81.
In the case of C27U C33A, the self-cleavage is 0.05.
With C27U C33G the figure was 0.05; with C27U C33U, 0.13.
For A28G G22A the value was 0.14.
For A28G G22C, the self-cleavage came out at 0.06.
With A28G G22U the figure was 0.1; with A28C U37G, 0.98.
For the variant A28C U37A, the self-cleavage is 0.74.
Turning to A28C U37C, the self-cleavage turned out to be 1.01.
For A28G G45U the value was 0.05.
A28G G45A: the self-cleavage came out at 0.05.
Take A28G G45C: the self-cleavage was 0.04.
For C27U U18C the value was 0.21; for C27U U18G, 0.37; for C27U U18A, 0.24.
For A28C G34A the value was 0.69; for A28C G34U, 0.51; for A28C G34C, 0.38.
For A28C the value was 1; for A28G, 0.48; for A28C G44C, 0.95.
In the case of A28C G44A, the self-cleavage came out at 0.95.
For the variant A28C G44U, the self-cleavage turned out to be 0.75.
A28G G19A: the self-cleavage was found to be 0.15.
Consider A28G G19C, for which the self-cleavage came to 0.05.
With A28G G19U the figure was 0.08.
With C27U G48C the figure was 0.05; with C27U G48A, 0.04.
On to C27U G48U, for which the self-cleavage was determined as 0.03.
With A28G A38G the figure was 0.22; with A28G A38C, 0.21.
Regarding A28G A38U, the self-cleavage worked out at 0.23.
With C27U U24A the figure was 0.04; with C27U U24C, 0.06; with C27U U24G, 0.01.
With A28C C52G the figure was 0.93; with A28C C52U, 1.01; with A28C C52A, 0.68.
Take C27U G51A: the self-cleavage stood at 0.11.
In the case of C27U G51C, the self-cleavage was 0.04.
Consider C27U G51U, for which the self-cleavage worked out at 0.07.
Take A28G G34A: the self-cleavage amounted to 0.21.
In the case of A28G G34C, the self-cleavage was 0.08.
For A28G G34U the value was 0.1.
With A28C A38U the figure was 0.97; with A28C A38C, 0.98.
For A28C A38G the value was 1.01; for A28C C15U, 0.33.
For the variant A28C C15G, the self-cleavage is 0.32.
For A28C C15A the value was 0.35; for A28G A36C, 0.09; for A28G A36G, 0.45.
For A28G A36U the value was 0.36.
With A28C C20G, the self-cleavage is 0.31.
On to A28C C20U, for which the self-cleavage stood at 1.01.
For A28C C20A the value was 0.94.
In the case of A28C G19U, the self-cleavage worked out at 0.35.
For A28C G19C the value was 0.23; for A28C G19A, 0.79.
Regarding A28C A46U, the self-cleavage is 0.07.
For A28C A46G the value was 0.07; for A28C A46C, 0.06.
For C27U the value was 0.33; for C27U C52G, 0.25.
For the variant C27U C52U, the self-cleavage amounted to 0.37.
For C27U C52A the value was 0.21.
For A28C A39C the value was 0.93.
With A28C A39U the figure was 1; with A28C A39G, 0.99.
Regarding C27U U37G, the self-cleavage was 0.37.
In the case of C27U U37C, the self-cleavage was found to be 0.32.
With C27U U37A the figure was 0.16.
C27U G23A: the self-cleavage was found to be 0.07.
In the case of C27U G23C, the self-cleavage came to 0.03.
With C27U G23U the figure was 0.03.
For C27U C9G the value was 0.09; for C27U C9U, 0.1.
With C27U C9A the figure was 0.02.
A28G A29U: the self-cleavage worked out at 0.06.
In the case of A28G A29C, the self-cleavage stood at 0.02.
With A28G A29G the figure was 0.08; with A28G C15U, 0.08; with A28G C15A, 0.08.
Take A28G C15G: the self-cleavage was determined as 0.23.
For A28C A8U, the self-cleavage was 0.1.
Take A28C A8C: the self-cleavage turned out to be 0.09.
With A28C A8G, the self-cleavage stood at 0.17.
For A28G C25U the value was 0.11; for A28G C25G, 0.09; for A28G C25A, 0.04.
With A28G C33A the figure was 0.06; with A28G C33U, 0.11; with A28G C33G, 0.05.
For A28G G47U the value was 0.07.
With A28G G47A, the self-cleavage was 0.08.
For the variant A28G G47C, the self-cleavage amounted to 0.04.
Take C27U G44C: the self-cleavage turned out to be 0.1.
As for C27U G44A, the self-cleavage came out at 0.08.
In the case of C27U G44U, the self-cleavage was 0.12.
With C27U G49U the figure was 0.04; with C27U G49A, 0.05; with C27U G49C, 0.04.
With A28C G48A the figure was 0.09; with A28C G48U, 0.07.
For A28C G48C the value was 0.08; for A28C C11G, 0.21.
As for A28C C11A, the self-cleavage was found to be 0.71.
